Measurements from ChEMBL document CHEMBL1914407, “New dammarane-type glucosides as potential activators of AMP-activated protein kinase (AMPK) from Gynostemma pentaphyllum” (Bioorg Med Chem, 2011).
Activity calls are given as the source filed them.

Legend:
L6 [1] = assay: Induction of AMPK-alpha phosphorylation at thr172 in rat L6 cells after 2 hrs by Western blot analysis; format: cell-based
Method in brief: (§1)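 Differentiated L6 myotubes treated 2 h with a range of compound concentrations (DMSO vehicle), then lysed in pH 8.0 Tris buffer containing NP-40, EDTA, DTT, PMSF, orthovanadate, NaF and protease inhibitors. Immunoblotted for phospho-AMPKα1/2 (Thr172), total AMPK, phospho-ACC (Ser79) and total ACC.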

L6 [2] = assay: Increase in AMPK alpha-mediated GLUT4 translocation into plasma membrane in rat L6 cells assessed as [3H]2-deoxy-glucose uptake after 2 hrs by scintillation counting relative to control; format: cell-based
Method in brief: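 2-Deoxy-[3H]D-glucose added for 10 min, then three ice-cold 0.9% NaCl washes. Cytochalasin B (10 µM) blank subtracted. Cells collected in 0.05 N NaOH and counted by scintillation. Expressed as pmol 2-DG/min/mg protein or fold over control. Mean ± S.D. of three experiments.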

L6 [3] = assay: Induction of AMPK alpha-mediated ACC phosphorylation at ser79 in rat L6 cells after 2 hrs by Western blot analysis; format: cell-based; method in brief: as §1
L6 [4] = assay: Increase in beta-oxidation in rat L6 cells assessed as tritiated water production at 150 uM by scintillation counting; format: functional, cell-based
Method in brief: (§2)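 Fatty acid β-oxidation measured in differentiated L6 myotubes treated with compound, using DMSO as vehicle control. 3H2O formed was quantified in a scintillation counter.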

L6 [5] = assay: Induction of AMPK-alpha phosphorylation at thr172 in rat L6 cells at 150 uM by Western blot analysis in presence of 10 uM of AMPK inhibitor; format: cell-based
Method in brief: (§3)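 L6 myotubes pretreated 10 min with the AMPK inhibitor compound C (10 µM), then exposed to compound for 2 h (DMSO vehicle). Lysates immunoblotted for phospho-AMPKα1/2 (Thr172) and total AMPK.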

L6 [6] = assay: Increase in beta-oxidation in rat L6 cells assessed as tritiated water production at 12 uM by scintillation counter method; format: functional, cell-based; method in brief: as §2
L6 [7] = assay: Induction of AMPK-alpha phosphorylation at thr172 in rat L6 cells at 12 uM by Western blot analysis in presence of 10 uM of AMPK inhibitor; format: cell-based; method in brief: as §3

Measured: Activity

CC(C)=CC/C=C(\C)[C@H]1CC[C@]2(C)[C@@H]1[C@H](O)C[C@@H]1[C@@]3(C)C[C@@H](O)[C@H](O[C@@H]4O[C@H](CO)[C@@H](O)[C@H](O)[C@H]4O[C@@H]4O[C@H](CO)[C@@H](O)[C@H](O)[C@H]4O)C(C)(C)[C@@H]3CC[C@]12C
active: L6 [1] Dose-dependent effect | L6 [2] Dose-dependent effect | L6 [3] Dose-dependent effect | L6 [4] | L6 [5]

C=C(CCC=C(C)C)[C@H]1CC[C@]2(C)[C@@H]1[C@H](O)C[C@@H]1[C@@]3(C)C[C@@H](O)[C@H](O[C@@H]4O[C@H](CO)[C@@H](O)[C@H](O)[C@H]4O[C@@H]4O[C@H](CO)[C@@H](O)[C@H](O)[C@H]4O)C(C)(C)[C@@H]3CC[C@]12C
active: L6 [1] Dose-dependent effect | L6 [2] Dose-dependent effect | L6 [3] Dose-dependent effect | L6 [6] | L6 [7]
